One block for each molecule: values may come before it. The source made the active and inactive calls. No cut-off for these calls is given here.
Key:
Rattus norvegicus [1] = species on record: Rattus norvegicus; test: Ex vivo receptor occupancy at human OX2R expressed in transgenic rat at plasma concentration of 1 uM; assay type: functional
[2] = Tmax in rat at 10 mg/kg, po; assay type: ADME, organism-based; conditions: in vivo
Method in brief: (§1)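 Rats were dosed orally at 10 mg/kg in 100% PEG200 (n = 2), as the free base or the hydrochloride salt. AUC, Tmax, Cmax and bioavailability (F) were derived from plasma levels.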

[3] = Cmax in dog at 3 mg/kg, po; assay type: ADME, organism-based, Canis lupus familiaris; set-up: dose 3 mg/kg, route oral; conditions: in vivo
Method in brief: (§2)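 Oral dosing in dogs at 3 mg/kg as the free base in 20% Vitamin E TPGS in water (n = 2). AUC, Tmax, Cmax and oral bioavailability were determined from plasma.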

Rattus norvegicus [4] = test: Anti-insomnia activity in rat sleep model assessed as increase in slow wave at 30 mg/kg, po up to 2 hrs; assay type: functional, organism-based
[5] = Plasma protein binding in human; assay type: ADME, cell-free; conditions: read-out: PPB (converted)
[6] = AUC in satellite rat sleep model at 30 mg/kg, po; assay type: ADME, organism-based; conditions: in vivo
Method in brief: (§3)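 Satellite rats from the sleep study were given 30 mg/kg orally as the free base in 20% Vitamin E TPGS in water (n = 3). Plasma AUC, Cmax and Tmax were measured over the sleep experiment.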

[7] = Half life in rat at 2 mg/kg, iv; assay type: ADME, organism-based; conditions: in vivo
Method in brief: (§4)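 Intravenous PK in rat (2 mg/kg) and dog (0.125 or 0.5 mg/kg), vehicle 100% DMSO, n = 2. Clearance, Vdss and half-life were determined.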

[8] = Half life in dog at 0.125 mg/kg, iv; assay type: ADME, organism-based, Canis lupus familiaris; conditions: in vivo; method in brief: as §4
[9] = Plasma protein binding in dog; assay type: ADME, cell-free, Canis lupus familiaris; conditions: read-out: PPB (converted)
[10] = Tmax in satellite rat sleep model at 30 mg/kg, po; assay type: ADME, organism-based; conditions: in vivo; method in brief: as §3
[11] = Clearance in dog at 0.125 mg/kg, iv; assay type: ADME, organism-based, Canis lupus familiaris; conditions: in vivo; method in brief: as §4
[12] = Tmax in dog at 3 mg/kg, po; assay type: ADME, organism-based, Canis lupus familiaris; conditions: in vivo; method in brief: as §2
Rattus norvegicus [13] = test: Anti-insomnia activity in rat sleep model assessed as reduction of active wake at 30 mg/kg, po up to 2 hrs; assay type: functional, organism-based
[14] = Oral bioavailability in rat at 10 mg/kg; assay type: ADME, organism-based; conditions: in vivo; method in brief: as §1
[15] = AUC in rat at 10 mg/kg, po; assay type: ADME, organism-based; conditions: in vivo
[16] = Plasma protein binding in rat; assay type: ADME, cell-free; conditions: read-out: PPB (converted)
[17] = Oral bioavailability in dog at 3 mg/kg; assay type: ADME, organism-based, Canis lupus familiaris; conditions: in vivo; method in brief: as §2
[18] = target: Orexin receptor type 1 (Homo sapiens) (UniProt O43613); test: Binding affinity to human orexin 1 receptor expressed in CHO cells after 3 hrs by radioligand binding assay
[19] = Lipophilicity, log D of the compound by HPLC analysis; assay type: physicochemical
[20] = Volume of distribution at steady state in rat at 2 mg/kg, iv; assay type: ADME, organism-based; conditions: in vivo, read-out: Vdss; method in brief: as §4
[21] = target: Orexin receptor type 2 (Homo sapiens) (UniProt O43614); test: Antagonist activity at human orexin 2 receptor expressed in CHO cells assessed as inhibition of orexin-A-induced intracellular calcium level after 60 mins by FLIPR assay; conditions: 1 h
[22] = Oral bioavailability in satellite rat sleep model at 30 mg/kg; assay type: ADME, organism-based; conditions: in vivo; method in brief: as §3
Orexin receptor type 2 = target: T1, Orexin receptor type 2 (Homo sapiens, UniProt O43614); test: Antagonist activity at human orexin 2 receptor expressed in CHO cells assessed as inhibition of orexin-A-induced intracellular calcium level after 60 mins by FLIPR assay; assay type: functional, cell-based
T1 sequence (O43614 whole entry): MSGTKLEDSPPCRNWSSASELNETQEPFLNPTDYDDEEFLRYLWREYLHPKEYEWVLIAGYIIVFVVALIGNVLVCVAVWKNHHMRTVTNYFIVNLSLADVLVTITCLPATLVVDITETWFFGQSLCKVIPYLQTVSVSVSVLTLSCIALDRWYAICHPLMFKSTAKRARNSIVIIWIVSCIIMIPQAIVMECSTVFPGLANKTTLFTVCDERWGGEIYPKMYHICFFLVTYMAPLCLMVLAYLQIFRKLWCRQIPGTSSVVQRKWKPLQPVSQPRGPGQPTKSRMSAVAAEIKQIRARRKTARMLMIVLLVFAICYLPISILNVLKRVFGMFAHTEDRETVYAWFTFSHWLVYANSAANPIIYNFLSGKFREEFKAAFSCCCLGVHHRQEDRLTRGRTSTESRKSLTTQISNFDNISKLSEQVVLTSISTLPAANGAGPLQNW

[23] = Clearance in rat at 2 mg/kg, iv; assay type: ADME, organism-based; conditions: in vivo; method in brief: as §4
[24] = Cmax in rat at 10 mg/kg, po; assay type: ADME, organism-based; set-up: dose 10 mg/kg, route oral; conditions: in vivo; method in brief: as §1
[25] = Apparent permeability of the compound assessed […] by cell based assay; assay type: physicochemical
Rattus norvegicus [26] = test: Anti-insomnia activity in rat sleep model assessed as increase in REM sleep at 30 mg/kg, po up to 2 hrs; assay type: functional, organism-based
[27] = Cmax in satellite rat sleep model at 30 mg/kg, po; assay type: ADME, organism-based; set-up: dose 30 mg/kg, route oral; conditions: in vivo; method in brief: as §3
[28] = AUC in dog at 3 mg/kg, po; assay type: ADME, organism-based, Canis lupus familiaris; conditions: in vivo
[29] = Volume of distribution at steady state in dog at 0.125 mg/kg, iv; assay type: ADME, organism-based, Canis lupus familiaris; conditions: in vivo, read-out: Vdss; method in brief: as §4
[30] = target: Orexin receptor type 2 (Homo sapiens) (UniProt O43614); test: Binding affinity to human orexin 2 receptor expressed in CHO cells after 3 hrs by radioligand binding assay
[31] = Clearance in dog at 0.5 mg/kg, iv; assay type: ADME, organism-based, Canis lupus familiaris; conditions: in vivo; method in brief: as §4
P-glycoprotein [32] = test: Permeability of the compound assessed as rat p-glycoprotein-mediated permeability ratio from basolateral to apical direction; assay type: ADME; conditions: not told
[33] = Cmax in mouse at 300 mg/kg, po; assay type: ADME, organism-based; set-up: dose 300 mg/kg, route oral; conditions: in vivo
Method in brief: (§5)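 Mice were dosed orally at 300 mg/kg as the free base in 20% Vitamin E TPGS in water, during the active phase of the sleep study. Cmax and Tmax were taken from plasma.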

[34] = Tmax in mouse at 300 mg/kg, po; assay type: ADME, organism-based; conditions: in vivo; method in brief: as §5
[35] = Volume of distribution at steady state in dog at 0.5 mg/kg, iv; assay type: ADME, organism-based, Canis lupus familiaris; conditions: in vivo, read-out: Vdss; method in brief: as §4
[36] = Half life in dog at 0.5 mg/kg, iv; assay type: ADME, organism-based, Canis lupus familiaris; conditions: in vivo; method in brief: as §4
P-glycoprotein [37] = test: Permeability of the compound assessed as human p-glycoprotein-mediated permeability ratio from basolateral to apical direction; assay type: ADME; conditions: not told

Tmax [2]: 180 min
Cmax [3]: 2300 nM
fraction unbound [5]: 0.04
AUC [6]: 5.5 µM·h
half-life [7]: 66 min
half-life [8]: 144 min
fraction unbound [9]: 0.005
Tmax [10]: 48 min
clearance [11]: 3 mL/min/kg
Tmax [12]: 36 min
bioavailability [14]: 8%
AUC [15]: 0.6 µM·h
fraction unbound [16]: 0.05
bioavailability [17]: 23%
Ki [18]: 1.5 nM
logD [19]: 3.4
Vd [20]: 2.5 L/kg
IC50 [21]: 27 nM
bioavailability [22]: 19%
IC50 (Orexin receptor type 2): 27 nM
clearance [23]: 37 mL/min/kg
Cmax [24]: 200 nM
Papp [25]: 28 ×10⁻⁶ cm/s
Cmax [27]: 2500 nM
AUC [28]: 9.9 µM·h
Vd [29]: 0.4 L/kg
SMILES: COc1nc(N2CC[C@@H](C)N(C(=O)c3cc(C)ccc3-n3nccn3)CC2)ncc1C(F)(F)F
Activity (Rattus norvegicus [1]): 83%
Activity (Rattus norvegicus [4]): Active
Activity (Rattus norvegicus [13]): Active
Activity (Rattus norvegicus [26]): Active

clearance [11]: 9 mL/min/kg
Ki [18]: 6.1 nM
IC50 [21]: 20 nM
IC50 (Orexin receptor type 2): 20 nM
SMILES: Cc1ccc(-n2nccn2)c(C(=O)N2CCN(c3ncc(Cl)c(C)n3)CC[C@H]2C)c1

Ki [18]: 760 nM
IC50 (Orexin receptor type 2): 42 nM
SMILES: Cc1cnc(Cl)nc1N1CC[C@@H](C)N(C(=O)c2ccccc2-n2nccn2)CC1
Ki [30]: 2.6 nM

clearance [11]: 8 mL/min/kg
Ki [18]: 3.9 nM
IC50 [21]: 28 nM
IC50 (Orexin receptor type 2): 28 nM
SMILES: Cc1ccc(-n2nccn2)c(C(=O)N2CCN(c3ncc(C)c(Cl)n3)CC[C@H]2C)c1
Ki [30]: 0.4 nM

clearance [11]: 10 mL/min/kg
Ki [18]: 1.6 nM
IC50 (Orexin receptor type 2): 85 nM
SMILES: Cc1ccc(-n2nccn2)c(C(=O)N2CCN(c3ncc(C(F)(F)F)c(C)n3)CC[C@H]2C)c1
Ki [30]: 0.5 nM

clearance [31]: 15 mL/min/kg
Tmax [2]: 24 min
Cmax [3]: 1300 nM
efflux ratio (P-glycoprotein [32]): 1.5
fraction unbound [5]: 0.05
half-life [7]: 192 min
fraction unbound [9]: 0.05
Tmax [12]: 24 min
bioavailability [14]: 35%
AUC [15]: 1.2 µM·h
fraction unbound [16]: 0.12
bioavailability [17]: 19%
Cmax [33]: 18000 nM
Ki [18]: 1800 nM
Tmax [34]: 60 min
Vd [35]: 0.8 L/kg
logD [19]: 2.8
Vd [20]: 7 L/kg
half-life [36]: 54 min
efflux ratio (P-glycoprotein [37]): 0.7
IC50 (Orexin receptor type 2): 48 nM
clearance [23]: 118 mL/min/kg
Cmax [24]: 900 nM
Papp [25]: 34 ×10⁻⁶ cm/s
AUC [28]: 1.8 µM·h
SMILES: Cc1ncc(Cl)c(N2CC[C@@H](C)N(C(=O)c3ccccc3-n3nccn3)CC2)n1
Ki [30]: 3.6 nM

Ki [18]: 3600 nM
IC50 (Orexin receptor type 2): 82 nM
SMILES: Cc1ncc(C)c(N2CC[C@@H](C)N(C(=O)c3ccccc3-n3nccn3)CC2)n1

clearance [11]: 3 mL/min/kg
Ki [18]: 6.3 nM
IC50 [21]: 21 nM
IC50 (Orexin receptor type 2): 21 nM
SMILES: COc1nc(N2CC[C@@H](C)N(C(=O)c3ccccc3-n3nccn3)CC2)ncc1C(F)(F)F
Ki [30]: 0.7 nM

clearance [11]: 5 mL/min/kg
Ki [18]: 11 nM
IC50 [21]: 19 nM
IC50 (Orexin receptor type 2): 19 nM
SMILES: Cc1nc(N2CC[C@@H](C)N(C(=O)c3ccccc3-n3nccn3)CC2)ncc1C(F)(F)F

Reference: ChEMBL document CHEMBL3621132, “Discovery of diazepane amide DORAs and 2-SORAs enabled by exploration of isosteric quinazoline replacements” (Bioorg Med Chem Lett, 2015)
